Results on 7 compounds are retold here after BindingDB's records for doi:10.1016/j.ejmech.2013.05.047 (Chulalongkorn University, 2013).

SMILES strings stand for the structures.

Test [1] concerns the target T1, Lysosomal alpha-glucosidase (Rattus norvegicus, UniProt Q6P7A9). As to the kind of experiment: Inhibition of rat intestine maltase using maltose as substrate incubated for 10 mins prior to substrate addition measured after 40 mins by glucose oxidase colorimetric method. In a few lines: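 Crude intestinal enzyme supernatant (12,000 g, 30 min) preincubated with test compound (1 mg/mL, 10 µL) at 37 C for 10 min. Substrate in 0.1 M phosphate buffer pH 6.9 was then added: maltose 0.58 mM for maltase, sucrose 20 mM for sucrase. Incubated 40 min at 37 C, stopped by heating at 80 C for 15 min. Released glucose measured by the glucose oxidase kit. % inhibition = [(A0 − A1)/A0] × 100.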

Test [2] has as its target T1, Lysosomal alpha-glucosidase. As to the kind of experiment: Non-competitive inhibition of rat intestine maltase using maltose as substrate by Lineweaver-Burk plot analysis. The method in brief: (§1)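 Same maltase/sucrase reactions, with activity held at 0.45 (maltase) and 0.09 (sucrase) U/mg protein. Inhibitor 0 to 20.4 mM against substrate 1.0 to 20.0 mM. Vmax and Km obtained from Lineweaver–Burk intercepts and slopes. Ki (EI) from a secondary plot of slope versus inhibitor concentration; Ki′ (ESI) from a secondary plot of intercept versus inhibitor concentration.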

Test [3] has the same target. As to the kind of experiment: Competitive inhibition of rat intestine maltase using maltose as substrate by Lineweaver-Burk plot analysis. In a few lines:
as §1

T1 sequence (Q6P7A9 whole entry): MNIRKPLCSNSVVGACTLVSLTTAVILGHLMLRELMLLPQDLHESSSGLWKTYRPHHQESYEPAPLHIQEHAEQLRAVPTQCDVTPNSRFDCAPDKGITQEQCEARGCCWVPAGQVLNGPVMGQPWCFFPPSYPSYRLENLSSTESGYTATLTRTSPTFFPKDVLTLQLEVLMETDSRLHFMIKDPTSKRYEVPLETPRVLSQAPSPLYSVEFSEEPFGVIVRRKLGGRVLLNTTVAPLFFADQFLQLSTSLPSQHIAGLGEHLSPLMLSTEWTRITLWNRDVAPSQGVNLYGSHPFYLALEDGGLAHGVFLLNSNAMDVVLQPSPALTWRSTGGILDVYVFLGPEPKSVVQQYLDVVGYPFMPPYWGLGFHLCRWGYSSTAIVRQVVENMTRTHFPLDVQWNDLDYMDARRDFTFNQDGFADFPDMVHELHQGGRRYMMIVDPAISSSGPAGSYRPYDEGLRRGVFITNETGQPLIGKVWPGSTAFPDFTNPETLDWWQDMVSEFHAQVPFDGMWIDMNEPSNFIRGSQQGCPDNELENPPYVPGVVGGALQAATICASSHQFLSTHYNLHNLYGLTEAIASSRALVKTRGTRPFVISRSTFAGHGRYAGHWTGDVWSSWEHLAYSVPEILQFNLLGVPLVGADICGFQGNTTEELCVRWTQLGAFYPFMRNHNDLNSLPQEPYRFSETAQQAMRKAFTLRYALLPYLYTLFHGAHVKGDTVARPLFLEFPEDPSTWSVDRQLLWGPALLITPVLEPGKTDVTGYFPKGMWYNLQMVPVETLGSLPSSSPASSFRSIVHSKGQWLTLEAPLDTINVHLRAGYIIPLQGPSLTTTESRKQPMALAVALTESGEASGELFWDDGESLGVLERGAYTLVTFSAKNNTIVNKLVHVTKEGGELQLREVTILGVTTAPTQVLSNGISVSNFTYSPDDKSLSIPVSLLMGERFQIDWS

Broadly, the IC50 is the midpoint of a concentration-inhibition curve. High values mean lower potency, low ones higher potency. For the compound `O=C(O)/C=C/c1ccc(O)c(O)c1` [3,4-Dihydroxycinnamate, XVII], the IC50 in test [1] stood at 34.7 µM. That is a double-digit micromolar value. `COc1cc(/C=C/C(=O)O[C@@H]2C[C@@H](O)[C@H](O)[C@@H](O)[C@H]2O)ccc1O`: in test [1], the IC50 worked out at 51.9 µM. The IC50 values of the last two compounds are within 1.5-fold of each other. One may read the Ki as the equilibrium dissociation constant of an inhibitor or competing ligand from its target. A high value points to a looser hold on the target. With `O=C(/C=C/c1ccc(O)c(O)c1)O[C@@H]1C[C@@H](O)[C@H](O)[C@@H](O)[C@H]1O`, the Ki in test [2] came out at 64.5 µM; in test [3], 23.8 µM. Inhibition in test [1] was half-maximal at 5.31 µM (IC50).

With `COc1ccc(/C=C/C(=O)O[C@H]2C[C@@H](O)[C@H](O)[C@@H](O)[C@H]2O)cc1O`, inhibition in test [1] was half-maximal at 367 µM (IC50). Same read-out and setting: then `COc1ccc(/C=C/C(=O)O[C@@H]2C[C@@H](O)[C@H](O)[C@@H](O)[C@H]2O)cc1O`, with 20.8 µM; and `O=C(/C=C/c1ccc(O)c(O)c1)O[C@H]1C[C@@H](O)[C@H](O)[C@@H](O)[C@H]1O`, with 497 µM; and `COc1cc(/C=C/C(=O)O[C@H]2C[C@@H](O)[C@H](O)[C@@H](O)[C@H]2O)ccc1O`, with 21.1 µM.
